RanGTP-Imp inh: inhibitors of RanGTP-importin-beta interaction, primary screen, biochemical, FRET, CFP-Ran, YFP-importin-beta, homogeneous; Ran GTPase (GTP-bound) - importin-beta complex; cell-free CFP-Ran/YFP-importin-beta FRET ratio; inhibition, % (test concentration not listed); 300,000 tested, 1.1% active;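 active means more than half of the replicate wells show a fall in the fluorescence ratio signal beyond about 16%, limit read from the data, passing the limit was not always enough; inconclusive means exactly half of the replicate wells pass the set limit; inactive means fewer than half of replicates pass the limit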
Hck Nef HTS: inhibitors of Nef-activated human Hck kinase, primary screen, biochemical, Z-Lyte FRET, 384-well, Hck-YEEI; inhibition, % at 20 µM; AID 463187, 2010; Tyrosine-protein kinase HCK (Homo sapiens), P08631; 220,000 tested, 0.68% active; Recombinant Hck-YEEI plus Nef, Z-Lyte FRET kinase assay;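 active means Hck-Nef kinase inhibition above about 50%, limit read from the data; inactive means inhibition below that limit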
Runt-CBFb FRET: inhibitors of RUNX1 Runt–CBFb binding, primary screen, biochemical, FRET, Cerulean-Runt, Venus-CBFb, uHTS. Runt-related transcription factor 1 (Homo sapiens) + Core-binding factor subunit beta …. inhibition, % at 20 µM. Cerulean-Runt/Venus-CBFb FRET ratio 530/480, 1 h. 220,000 tested, 0.46% active. AID 1496, 2009;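 active means inhibition over about 50% at 20 µM in the single-dose screen, limit read from the data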
Target sequence (Q01196 whole entry, looked up): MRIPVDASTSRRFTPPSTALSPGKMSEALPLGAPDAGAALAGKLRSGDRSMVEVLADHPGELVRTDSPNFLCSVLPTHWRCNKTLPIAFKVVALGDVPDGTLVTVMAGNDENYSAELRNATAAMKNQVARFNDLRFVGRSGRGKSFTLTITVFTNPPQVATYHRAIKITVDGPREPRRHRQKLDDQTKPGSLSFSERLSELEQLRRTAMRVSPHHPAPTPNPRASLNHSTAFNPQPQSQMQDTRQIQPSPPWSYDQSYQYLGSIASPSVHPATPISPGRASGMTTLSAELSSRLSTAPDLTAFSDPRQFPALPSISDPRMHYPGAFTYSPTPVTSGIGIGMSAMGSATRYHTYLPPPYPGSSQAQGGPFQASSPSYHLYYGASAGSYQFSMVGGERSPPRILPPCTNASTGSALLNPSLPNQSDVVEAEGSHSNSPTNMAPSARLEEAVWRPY
Target sequence (Q13951 whole entry, looked up): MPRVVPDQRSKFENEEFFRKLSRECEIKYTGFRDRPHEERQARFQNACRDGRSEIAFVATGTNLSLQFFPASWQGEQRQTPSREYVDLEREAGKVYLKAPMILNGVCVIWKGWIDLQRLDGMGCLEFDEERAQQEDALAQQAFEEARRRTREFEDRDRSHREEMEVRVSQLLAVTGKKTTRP
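Assay system: Cerulean-tagged RUNX1 Runt domain (FRET donor) fusion protein / Amount: 100 nM each of Venus-CBFb and Cerulean-Runt domain / Medium: Tris buffer pH 7.5 with salts and BSA / Also added: Venus-CBFb 100 nM / Schedule: 1 h complex formation plus 1 h compound treatment, room temperature / Signal: FRET fluorescence / Read-out: loss of energy transfer signal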
Runt-SMMHC FRET: inhibitors of RUNX1 Runt–CBFb-SMMHC binding, primary screen, biochemical, FRET, Cerulean-Runt, Venus-CBFb-SMMHC, uHTS | Runt-related transcription factor 1 (Homo sapiens) + Core-binding factor subunit beta … | Cerulean-Runt/Venus-CBFb-SMMHC FRET ratio 530/480, 1 h | inhibition, % at 20 µM | 220,000 tested, 0.74% active;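 active means mean inhibition across duplicate retests at 20 µM reaching about 50%, limit read from the data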;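 further: inhibitors lower the FRET ratio by blocking Runt binding to CBFb-SMMHC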
Hck-Nef confirm: retest of Hck:Nef kinase inhibitor hits, confirmation, biochemical, Z-Lyte FRET, 384-well, p-Tyr peptide counterscreen | shares compounds with Hck Nef HTS | Recombinant Hck-YEEI:Nef, Z-Lyte FRET kinase assay | calls only at 10 µM | 1,300 tested, 28% active;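 active means average inhibition of at least 50%, with Z-scores no higher than 3 in both the phospho-tyrosine peptide and fluorescence counterscreens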
Numbers stand for hits; – = inactive; ? = inconclusive; · = not tested or not shown; + = active, no number. An excerpt weighted towards active compounds, which were near 1.9% of everything screened.

SMILES	RanGTP-Imp inh	Hck Nef HTS	Runt-CBFb FRET	Runt-SMMHC FRET	Hck-Nef confirm
Nc1[nH]nc2nc(N3CCOCC3)nc(-c3ccccc3)c12	–	67.4	–	–	+
CC1Cc2ccccc2N1C(=O)CCn1c(=O)sc2ccccc21 (stereo unspecified)	–	–	–	–	·
O=c1[nH]c(-c2ccc(F)cc2)nc2c1sc(=S)n2-c1ccccc1	–	–	–	–	·
Cc1cc(-n2ccnc2)n2c(nc3ccccc32)c1C#N	–	–	–	–	·
CCc1c(C)c2ccc(O)c(CN(C)C)c2oc1=O	–	59.1	–	130.8	·
CCC(C)Nc1cc(C)c(C#N)c2nc3ccccc3n12 (stereo unspecified)	–	·	·	·	·
O=C(COc1ccc(/C=N/NC(=O)c2cc3ccccc3o2)cc1Cl)Nc1ccccc1	–	85.7	–	–	+
Cc1noc(/C=C/c2ccco2)c1S(=O)(=O)N1CCC(C(=O)N2CCc3ccccc3C2)CC1	–	51	–	–	–
Nc1nn2cc(-c3ccc(Br)cc3)nc2c2ccccc12	–	64	–	–	–
Cc1cc(C(=O)Nn2c(-c3ccc(Br)cc3)nc3ccccc3c2=O)ccc1[N+](=O)[O-]	–	–	–	–	·
Cc1cccc(-c2nnc(SCc3ccc(C#N)cc3)n2Cc2ccco2)c1	–	–	–	–	·
O=C(Nc1ccc(-c2nnn(CC(=O)N3CCN(C(=O)c4ccco4)CC3)n2)cc1)c1ccccc1F	–	–	–	–	·
CCOc1cc(/C=C2\N=C(SCC)SC2=O)cc([N+](=O)[O-])c1OC(C)=O	–	95	–	–	+
CC(=O)N1CCc2c(sc(NC(=O)C3CCCN3S(=O)(=O)c3cccs3)c2C(N)=O)C1 (stereo unspecified)	–	·	·	·	·
CCC(C(=O)NC(C)(C)C)N(C(=O)Cn1nnc(-c2ccccc2F)n1)c1cccc2c1CCCC2 (stereo unspecified)	–	–	–	–	·
CCn1c(SCC(=O)NC2CC2)nnc1-c1ccc(F)cc1	–	·	·	·	·
CC(C)CCOC(=O)C[N+](C)(C)CCOC1CC2CCC1(C)C2(C)C (stereo unspecified)	–	–	–	–	·
COC(=O)Cc1c(C)c2ccc(OCC(=O)N3CCOCC3)cc2oc1=O	–	–	–	–	·
CCN(CC)S(=O)(=O)c1cccc(NC(=O)CSc2nnc(N)s2)c1	30	–	–	–	·
COc1ccc(NC(=O)CSc2nc3c(cc2C#N)CN(C)CC3)cc1	–	·	–	–	·
O=C(N1CCCC1)C(F)(F)Oc1ccc(F)cc1	–	–	–	–	·
CCOC(=O)c1cnc2ccc(C(=O)OC)cc2c1Nc1ccc(C(=O)O)cc1	–	–	–	–	·
Cc1ccc(-n2c(O)c(C=Nc3ccccc3-c3n[nH]c(=S)[nH]c3=O)c3ccccc3c2=O)c(C)c1	–	73	–	–	+
Cc1ccc(C(=O)Nc2cccc(-c3nc4ncccc4o3)c2)cc1	–	–	–	–	·
O=[N+]([O-])c1cccn2cc(-c3ccc(Br)cc3)nc12	–	–	–	–	·
SMILES	RanGTP-Imp inh	Hck Nef HTS	Runt-CBFb FRET	Runt-SMMHC FRET	Hck-Nef confirm
Cc1nc2ccc3nc(NC(=O)c4ccc5c(c4)OCCO5)sc3c2s1	–	87	–	–	+
Cc1ccc(S(=O)(=O)CCc2nnc(NC(=O)COc3cccc(C)c3)s2)cc1	–	–	–	–	·
NS(=O)(=O)c1ccc(CCNC(=O)CCCOc2ccccc2)cc1	–	–	–	–	·
CC1=NN(c2cccc(C(=O)O)c2)C(=O)/C1=C\C=C/c1ccccc1	–	58.5	–	–	–
CCCc1cc(C(=O)O)c2ccccc2n1	–	–	–	–	·
S=c1[nH]nc(-c2cccc(Cl)c2)n1/N=C/c1ccc(-c2ccccc2Br)o1	?	58	–	–	–
CC(C)[C@H](CO)Nc1nc(Nc2ccc(Cl)c(C(=O)O)c2)c2ncn(C(C)C)c2n1	–	65	–	–	+
COC(=O)C1(Cc2ccccc2)NC(c2ccc(F)cc2)C2C(=O)N(C)C(=O)C21 (stereo unspecified)	–	–	–	–	·
NC(=O)c1c(N)sc2c1CCCC2	–	–	–	–	·
COc1ccccc1NC(=O)Cn1c(O)c(N=NC(=O)c2ccccc2O)c2ccccc21	–	90.9	–	–	–
Cc1cc2nc(-c3ccc(SCc4ccc(C(=O)O)cc4)nc3)[nH]c2cc1C	–	74	–	–	+
N#CC1=C(N)SC(N)=C(C#N)C1c1c(Cl)cccc1Cl	–	–	–	–	·
Cc1nc2ccccc2n1CC(=O)OCC(=O)NCCc1ccccc1	–	–	–	–	·
N#Cc1cc2cc3c(cc2nc1NCCNC(=S)NCCCN1CCOCC1)OCO3	–	74.3	102.7	100.2	·
CC1(C)C=C(c2ccc(O)cc2)CC(C)(C)N1	–	–	–	–	·
CCCn1nc(NC(=O)c2ccco2)c2cc3cc(C)ccc3nc21	79	–	–	82	·
COc1ccc(N=Cc2c[nH][nH]c2=O)cc1	–	–	–	–	·
COc1ccc(C(=O)N/N=C/c2sc3ccccc3c2O)cc1	–	–	–	–	·
O=C(Cn1c2ccc(F)cc2c2nc3n(c(=O)c21)CCS3)Nc1ccc(Cl)cc1F	–	61	–	–	–
CS(=O)(=O)N1CCN(c2ccc([N+](=O)[O-])c(NCc3ccc(Cl)cc3)c2)CC1	–	98	–	–	·
CCC(C)c1ccccc1NC(=O)CN1CCN(C/C=C/c2ccccc2)CC1 (stereo unspecified)	–	–	–	–	·
Cc1ccc(NC(=O)Cn2c(O)c(N=NC(=O)c3cc4ccccc4cc3O)c3ccccc32)cc1	·	51.2	–	–	–
COc1ccccc1CNC(=O)CCS(=O)(=O)c1ccc(Cl)cc1	–	·	·	·	·
CCN(CC)c1ccc(/C=C(\C#N)C(N)=O)cc1	·	–	–	63	·
Fc1ccc(N2N=C(c3cccs3)CC2c2ccccc2)cc1 (stereo unspecified)	–	56	59	91	–
CCOC(=O)c1c(NC(=O)/C=C/C(=O)O)sc(C)c1-c1ccc(Cl)cc1	–	107	–	–	+
CCOCCCNC(=S)N1CCCN(c2nc3cc(C)cc(C)c3cc2C#N)CC1	–	–	–	–	·
CCN1C(=O)/C(=C2/Sc3ccccc3N2CC)S/C1=N\c1ncn[nH]1	–	52.5	·	·	·
CCn1nc(NC(=O)C2CCCO2)c2cc3cccc(C)c3nc21 (stereo unspecified)	57.7	55.1	–	81.0	–
C=CCN(C(=O)c1csnn1)C(C(=O)NC1CCCC1)c1ccccc1F (stereo unspecified)	–	·	·	·	·
